NF-kB neuron act: activators of NF-kB expression in neurons, primary screen, cell-based, HTS; 190,000 compounds, 1.6% hits; fold change at 12.5 µM; human neuronal cells, NF-kB reporter expression; hits give high values; in the data active = fold change above about 3.3
FLuc inhib CS: firefly luciferase enzyme inhibitors, primary screen, artefact control for luciferase-based inhibitor screens, biochemical, luminescence, ATPLite; inhibition, % at 10 µM; 200,000 compounds, 1.5% hits; Luciferin 4-monooxygenase (Photinus pyralis), P08659; 10 min;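 active = inhibition above about 50% when tested at 10 µM, limit read from the data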
Target sequence (P08659 whole entry, looked up): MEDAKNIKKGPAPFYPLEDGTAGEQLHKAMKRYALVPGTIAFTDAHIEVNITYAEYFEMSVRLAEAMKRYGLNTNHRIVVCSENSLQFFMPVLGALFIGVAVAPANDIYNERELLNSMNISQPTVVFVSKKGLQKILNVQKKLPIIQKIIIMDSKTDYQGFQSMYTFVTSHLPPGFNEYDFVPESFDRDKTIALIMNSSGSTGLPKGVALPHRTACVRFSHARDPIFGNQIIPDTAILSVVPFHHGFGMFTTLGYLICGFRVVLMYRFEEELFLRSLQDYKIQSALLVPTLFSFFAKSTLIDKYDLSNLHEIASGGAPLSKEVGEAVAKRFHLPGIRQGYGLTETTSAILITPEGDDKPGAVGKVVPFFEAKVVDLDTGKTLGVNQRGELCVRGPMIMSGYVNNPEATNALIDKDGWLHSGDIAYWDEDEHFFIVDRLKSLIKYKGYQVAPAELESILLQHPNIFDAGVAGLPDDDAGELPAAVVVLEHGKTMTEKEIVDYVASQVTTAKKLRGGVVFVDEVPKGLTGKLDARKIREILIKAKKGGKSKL
FLuc stim CS: FLuc activators, initial screening, artefact control for FLuc-dependent activation tests, biochemical, ATPlite luminescence. Luciferin 4-monooxygenase (Photinus pyralis), P08659. 200,000 tested, under 10 active. AID 1027, 2008. activation factor at 10 µM. ATPlite luciferase biochemical, 10 min; 0 = ATP-free wells, 1 = DMSO control;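 active = luciferase activation factor, scaled between plate controls, of at least 2 with compound at 10 µM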
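System: cell-free luciferase reagent; medium: PBS as buffer for the ATP substrate; doses: test compounds dosed from 2 mM stocks in 100% DMSO; incubation: 10 min, room temperature; measured by: luminescence from luciferase reaction; read-out: luciferase activation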
STAT1 activator: STAT1 signaling activators, primary screen, cell-based, HTS, luciferase reporter; activation (% of control), % at 5.5 µM; 200,000 compounds, 2.6% hits; NIH 3T3 STAT1-luciferase reporter, IFN-gamma, luminescence; 100% = IFN-gamma alone, no compound; AID 932, 2007;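 active = activation above the screen-wide mean activation plus 3 SD, cut at about 130% in these data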
APP 5'UTR act: activators of APP 5'UTR luciferase reporter, primary screen, SH-SY5Y cells. SH-SY5Y APP 5'UTR luciferase reporter, luminescence; zero percent = DMSO vehicle wells. activation, % at 2 µM. AID 1276, 2008. 190,000 compounds, 1% hits;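 active = activation above a set limit, based on mean plus 3 SD of controls, cut at about 140% in these data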
STAT1 activ conf: STAT1 signaling activators, confirmation, cell-based, HTS, luciferase reporter | NIH 3T3 STAT1-luciferase reporter, IFN-gamma potentiation, luminescence; 100% = IFN-gamma EC80 alone, no compound | activation (% of control), % at 5.7 µM | 1,200 compounds, 97% hits | shares compounds with STAT1 activator;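 active = activation above a set limit carried over from the earlier primary STAT1 screen, cut at about 140% in these data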
NFkB act STAT1ct: NF-kB reporter activators, TNF-alpha stimulated, counter-screen for STAT1 activator project, cell-based, HEK293T, luciferase luminescence; shares compounds with STAT1 activator; 100% = TNF-alpha with vehicle only; activation (% of control), % at 5.7 µM; 1,200 compounds, 43% hits;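 active = activation above the mean of solvent-only control wells plus 3 SD, set per campaign, cut at about 130% in these data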;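 also: TNF-alpha given at a submaximal dose yielding about 80% of full reporter signal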
STAT3 act STAT1c: STAT3 reporter activation by STAT1 hits, confirmation, counter-screen for STAT1 activator project, U3A cells, luciferase, luminescence | shares compounds with STAT1 activator | IL-6; cells lack STAT1; 100 = IL-6 alone, no compound effect | activation (% of control), % at 5.7 µM | 1,200 compounds, 46% hits | AID 1316, 2008;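 active = activation above the solvent-only control well mean plus 3 SD, set per plate batch, cut at about 110% in these data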;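 also: higher means more STAT3 reporter activation so hits are non-selective activators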
Numbers stand for hits; - = inactive; . = no result given. Sampled rows, rich in hits. Any-hit rate of the full collection: about 4.3%.

SMILES	NF-kB neuron act	FLuc inhib CS	FLuc stim CS	STAT1 activator	APP 5'UTR act	STAT1 activ conf	NFkB act STAT1ct	STAT3 act STAT1c
N#C/C(=C\c1cccnc1)c1nc2c(s1)CCCC2	4.2	-	-	165	147	185	-	-
Cc1nn(-c2ccc(C(=O)O)cc2)c(N)c1-c1ccccc1	4.89	-	-	159.5	-	199.5	139.8	139.3
CCCc1cc(=O)[nH]c(SCc2cc(Cl)ccc2OC(F)F)n1	-	-	-	-	-	.	.	.
Cc1cnc(C(=O)Nc2ccc(C(C)C)cc2)cn1	4.5	-	-	159	-	180	136	-
CCCn1c(SCC(=O)NCc2ccc(Cl)cc2)n[nH]c1=O	-	-	-	-	-	.	.	.
CCC/C(=N\NC(=O)c1csc(C)c1C)c1cccs1	-	-	-	-	-	.	.	.
CC(=O)c1cccc(NC(=S)NC(=O)c2cccc(C)c2)c1	3.7	-	-	157	-	178	-	-
COCCCN(C(C)=O)c1nc(-c2ccc(OC)cc2)cs1	-	-	-	155.5	-	144.5	-	111.7
Brc1ccc(-c2csc(N3CCOCC3)n2)cc1	3.36	-	-	150.8	-	190.2	137.2	-
CC(C)N=c1scc(-c2cccs2)n1/N=C/c1ccc(O)c(O)c1O	-	-	-	-	-	.	.	.
CCOc1ccc(/C=N/N(C)c2ccccc2)cc1OC	4.9	-	-	163	-	187	142	-
CCN(CC)S(=O)(=O)c1cccc(C(=O)N[C@H](C(=O)NCc2ccc(Cl)cc2)C(C)C)c1	-	-	-	-	-	.	.	.
CC(=O)c1sc(Nc2cccc(C)c2)nc1C	-	-	-	-	-	.	.	.
O=C(NCCc1ccccc1)c1n[nH]c2ccccc12	3.35	-	-	164.3	-	183.9	-	-
COc1ccc(-c2nn(-c3ccccc3)cc2N)cc1	3.99	-	-	164.8	-	159.4	-	164.1
O=C(COc1ccccc1Cl)Nc1ccc(Cl)cn1	6.84	68.8	-	150.8	198.0	198.3	-	-
Cc1nn(C)cc1C(C)Nc1nc2nonc2nc1N1CCCCC1 (stereo unspecified)	-	-	-	-	-	.	.	.
Cc1ccn2c(c1)nc(=S)n2C(=O)c1ccco1	8.5	94	-	217	161	193	152	122
Cc1cc(C)n(CC2CC(=O)N(c3ccc(Cl)c(Cl)c3)C2=O)n1 (stereo unspecified)	-	-	-	-	-	.	.	.
O=C(O)c1cc(NC(=O)c2ccccc2[N+](=O)[O-])ccc1O	-	-	-	-	-	.	.	.
O=C(CN1C(=O)NC2(CCCCCC2)C1=O)c1ccc2c(c1)OCCO2	-	-	-	160.5	-	177.7	136.1	125.8
CNC(=O)c1sc2nc(-c3ccc(OC)cc3)cn2c1C	4.78	-	-	164.5	145.5	187.8	134.6	-
O=C(CCc1ccccc1)NC(NC(=S)Nc1ccc(Cl)cc1)C(Cl)(Cl)Cl (stereo unspecified)	-	-	-	-	.	.	.	.
O/N=C/c1cc(Cl)ccc1OCc1cccc2ccccc12	-	-	-	-	-	.	.	.
COc1ccc(-c2nc3ccc([N+](=O)[O-])cc3[nH]2)cc1	8.66	-	-	181.9	160.4	251.3	-	-
SMILES	NF-kB neuron act	FLuc inhib CS	FLuc stim CS	STAT1 activator	APP 5'UTR act	STAT1 activ conf	NFkB act STAT1ct	STAT3 act STAT1c
Cc1ccc(/C=C/S(=O)(=O)NCc2ccc(F)cc2)cc1	-	-	-	-	-	.	.	.
CCCC1=C(C(=O)OCC)C(c2ccncc2)n2ncnc2N1 (stereo unspecified)	-	-	-	-	-	.	.	.
CCOc1ccccc1NC(=O)C(NCC1(N2CCCCC2)CCCCC1)c1ccccc1 (stereo unspecified)	-	-	-	-	-	.	.	.
Cc1cnc(NC(=O)COc2ccccc2)s1	4.3	-	-	166	168	179	-	-
CC(C)(C)n1nc2c(c1NC(=O)c1cc3ccccc3o1)CS(=O)(=O)C2	-	-	-	-	-	.	.	.
CCC(=O)Nc1ccc(NC(=O)c2ccco2)c(OC)c1	-	-	-	-	-	.	.	.
CC1=CC(C)(C)N2C(=O)C3(C(C#N)=C(N)OC4=C3C(=O)CC(C)(C)C4)c3cccc1c32 (stereo unspecified)	-	-	-	-	-	.	.	.
COc1ccc2c(c1)CC/C2=N\OC(=O)c1ccccc1C	5.9	74.7	-	159.3	152.6	181.5	134.4	-
Clc1ccc(-c2csc(N3CCOCC3)n2)cc1	4.93	-	-	159.5	-	176.5	139.0	-
O=C(Nc1ccc(Cl)cn1)c1ccc2ccccc2n1	-	-	-	-	-	.	.	.
O=C(N/N=C\c1ccco1)Nc1cccc(Cl)c1	3.3	-	-	153	-	172	133	-
COC(=O)c1c(-c2ccccc2)csc1NC(=O)c1ccco1	-	-	-	174	-	194	135	-
Cc1cc(CNC(=O)COc2ccc(F)cc2Cl)cc(C)c1O	-	-	-	-	-	.	.	.
Cc1ccsc1/C=N/NC(=O)Nc1ccccc1	4	-	-	172	147	192	-	-
N/C(=N\OC(=O)c1cccs1)c1ccccc1	-	94	-	156	-	161	-	-
CCCN1C(=O)/C(=C\C=C2/Sc3ccccc3N2CC)SC1=S	-	-	-	-	-	.	.	.
CCCN(C(=O)COc1ccc(Cl)cc1Cl)c1c(N)n(Cc2ccccc2)c(=O)[nH]c1=O	.	-	-	-	-	.	.	.
O=C(/C=C/Nc1ccccc1F)c1ccc(Br)cc1	8.8	80	-	182	224	239	-	-
COC(=O)C1CCN(c2ccc(Cl)nn2)CC1	-	-	-	-	-	.	.	.
CC(=O)c1cccc(NC(=S)NC(=O)c2ccc(Cl)cc2)c1	-	-	-	162	-	173	-	-
COC(=O)c1ccc(-c2ccc(Cl)cc2)nc1C	5.9	50	-	186	179	241	136	111
COc1ccc(C(=O)N2CCN(Cc3nc(CC4CC4)no3)CC2)cc1	-	-	-	-	-	.	.	.
Cc1ccc2cc(CCNC(=O)c3cccs3)c(=O)[nH]c2c1C	4	-	-	165	-	187	135	-

Assay outcomes as filed in PubChem BioAssay.
